According to ChEMBL document CHEMBL5058577, “EUbOPEN Chemogenomics Library 2 (Multiplex)” (2022):

System: HEK-293T
Experiment: Multiplex assay against HEK293T
Assay type: toxicity, cell-based
Details: human
Method in brief: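 At seeding, live cells were stained with Hoechst33342, BioTracker Green Microtubule Cytoskeleton Dye, MitoTracker Red and Annexin V Alexa Fluor 680. After compound addition they were imaged on a CQ1 microscope at 37°C and 5% CO2, and CellPathfinder machine-learning gating sorted them into Hoechst high-intensity objects or normal cells, with normal cells further split into healthy, pyknosed or fragmented nuclei and pyknosed cells into mitotic or apoptotic. Tubulin, mitochondrial-mass and membrane-permeability phenotypes are given as per cents of cells with healthy nuclei.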

[1] = 12 h, 1 µM, compound concentration 1 uM, replicate 1
[2] = 12 h, 1 µM, compound concentration 1 uM, replicate 2
[3] = 12 h, 10 µM, compound concentration 10 uM, replicate 1
[4] = 12 h, 10 µM, compound concentration 10 uM, replicate 2
[5] = 24 h, 1 µM, compound concentration 1 uM, replicate 1
[6] = 24 h, 1 µM, compound concentration 1 uM, replicate 2
[7] = 24 h, 10 µM, compound concentration 10 uM, replicate 1
[8] = 24 h, 10 µM, compound concentration 10 uM, replicate 2
[9] = 48 h, 1 µM, compound concentration 1 uM, replicate 1
[10] = 48 h, 1 µM, compound concentration 1 uM, replicate 2
[11] = 48 h, 10 µM, compound concentration 10 uM, replicate 1
[12] = 48 h, 10 µM, compound concentration 10 uM, replicate 2

`Cc1nn(C)c2nc(NNC(=O)Nc3cc(Cl)nc(Cl)c3)cc(C(C)C)c12` was tested, and the “Population Apoptotic (%)” value [1] was 27%, the “Population Fragmented Nuclei (%)” value [1] was 5% and the “Population Healthy Nuclei (%)” value [1] was 77%. The “Population Hoechst High Intensity Objects (%)” value [1] was 5%, the “Population Membrane Permeable-Phenotype (%)” value [1] was 0% and the “Population Mitochondria Different-Phenotype (%)” value [1] was 37%. For the same compound, the “Population Mitotic Cells (%)” value [1] was 72%, the “Population Normal (%)” value [1] was 94% and the “Population Pyknosed Nuclei (%)” value [1] was 16%. The “Population Tubulin-Different-Phenotype (%)” value [1] was 26%, the “Total Cell Count” value [1] was 467 and the “Population Apoptotic (%)” value [2] was 40%. The “Population Healthy Nuclei (%)” value [2] was 81%, the “Population Hoechst High Intensity Objects (%)” value [2] was 2% and the “Population Mitochondria Different-Phenotype (%)” value [2] was 59%. For the same compound, the “Population Mitotic Cells (%)” value [2] was 60%, the “Population Normal (%)” value [2] was 97% and the “Population Pyknosed Nuclei (%)” value [2] was 13%. The “Population Tubulin-Different-Phenotype (%)” value [2] was 25%, the “Total Cell Count” value [2] was 383 and the “Population Apoptotic (%)” value [3] was 55%. For the same compound, the “Population Fragmented Nuclei (%)” value [3] was 5%, the “Population Healthy Nuclei (%)” value [3] was 61% and the “Population Hoechst High Intensity Objects (%)” value [3] was 12%. For the same compound, the “Population Membrane Permeable-Phenotype (%)” value [3] was 1%, the “Population Mitochondria Different-Phenotype (%)” value [3] was 79% and the “Population Mitotic Cells (%)” value [3] was 44%. The “Population Normal (%)” value [3] was 88%, the “Population Pyknosed Nuclei (%)” value [3] was 32% and the “Population Tubulin-Different-Phenotype (%)” value [3] was 80%. The “Total Cell Count” value [3] was 300, the “Population Apoptotic (%)” value [4] was 46% and the “Population Fragmented Nuclei (%)” value [4] was 4%. The “Population Healthy Nuclei (%)” value [4] was 74%, the “Population Hoechst High Intensity Objects (%)” value [4] was 3% and the “Population Mitochondria Different-Phenotype (%)” value [4] was 84%. The “Population Mitotic Cells (%)” value [4] was 53%, the “Population Normal (%)” value [4] was 96% and the “Population Pyknosed Nuclei (%)” value [4] was 21%. For the same compound, the “Population Tubulin-Different-Phenotype (%)” value [4] was 75%, the “Total Cell Count” value [4] was 396 and the “Population Apoptotic (%)” value [5] was 31%. For the same compound, the “Population Fragmented Nuclei (%)” value [5] was 9%, the “Population Healthy Nuclei (%)” value [5] was 78% and the “Population Hoechst High Intensity Objects (%)” value [5] was 3%. The “Population Membrane Permeable-Phenotype (%)” value [5] was 0%, the “Population Mitochondria Different-Phenotype (%)” value [5] was 27% and the “Population Mitotic Cells (%)” value [5] was 68%. The “Population Normal (%)” value [5] was 96%, the “Population Pyknosed Nuclei (%)” value [5] was 11% and the “Population Tubulin-Different-Phenotype (%)” value [5] was 20%. For the same compound, the “Total Cell Count” value [5] was 608, the “Population Fragmented Nuclei (%)” value [6] was 6% and the “Population Healthy Nuclei (%)” value [6] was 82%. The “Population Hoechst High Intensity Objects (%)” value [6] was 1%, the “Population Mitochondria Different-Phenotype (%)” value [6] was 37% and the “Population Normal (%)” value [6] was 98%. For the same compound, the “Population Tubulin-Different-Phenotype (%)” value [6] was 19%, the “Total Cell Count” value [6] was 512 and the “Population Apoptotic (%)” value [7] was 59%. For the same compound, the “Population Fragmented Nuclei (%)” value [7] was 10%, the “Population Healthy Nuclei (%)” value [7] was 66% and the “Population Hoechst High Intensity Objects (%)” value [7] was 5%. The “Population Membrane Permeable-Phenotype (%)” value [7] was 0%, the “Population Mitochondria Different-Phenotype (%)” value [7] was 78% and the “Population Mitotic Cells (%)” value [7] was 40%. For the same compound, the “Population Normal (%)” value [7] was 94%, the “Population Pyknosed Nuclei (%)” value [7] was 22% and the “Population Tubulin-Different-Phenotype (%)” value [7] was 74%. For the same compound, the “Total Cell Count” value [7] was 321, the “Population Apoptotic (%)” value [8] was 55% and the “Population Fragmented Nuclei (%)” value [8] was 5%. The “Population Healthy Nuclei (%)” value [8] was 78%, the “Population Mitochondria Different-Phenotype (%)” value [8] was 80% and the “Population Mitotic Cells (%)” value [8] was 44%. The “Population Normal (%)” value [8] was 95%, the “Population Pyknosed Nuclei (%)” value [8] was 16% and the “Population Tubulin-Different-Phenotype (%)” value [8] was 69%. For the same compound, the “Total Cell Count” value [8] was 440, the “Population Apoptotic (%)” value [9] was 27% and the “Population Fragmented Nuclei (%)” value [9] was 12%. The “Population Healthy Nuclei (%)” value [9] was 78%, the “Population Hoechst High Intensity Objects (%)” value [9] was 3% and the “Population Membrane Permeable-Phenotype (%)” value [9] was 1%. The “Population Mitochondria Different-Phenotype (%)” value [9] was 17%, the “Population Mitotic Cells (%)” value [9] was 72% and the “Population Normal (%)” value [9] was 96%. The “Population Pyknosed Nuclei (%)” value [9] was 9%, the “Population Tubulin-Different-Phenotype (%)” value [9] was 16% and the “Total Cell Count” value [9] was 912. For the same compound, the “Population Apoptotic (%)” value [10] was 18%, the “Population Fragmented Nuclei (%)” value [10] was 13% and the “Population Healthy Nuclei (%)” value [10] was 81%. For the same compound, the “Population Hoechst High Intensity Objects (%)” value [10] was 2%, the “Population Mitochondria Different-Phenotype (%)” value [10] was 25% and the “Population Mitotic Cells (%)” value [10] was 81%. The “Population Normal (%)” value [10] was 97%, the “Population Pyknosed Nuclei (%)” value [10] was 5% and the “Population Tubulin-Different-Phenotype (%)” value [10] was 19%. The “Total Cell Count” value [10] was 748, the “Population Apoptotic (%)” value [11] was 62% and the “Population Fragmented Nuclei (%)” value [11] was 9%. For the same compound, the “Population Healthy Nuclei (%)” value [11] was 72%, the “Population Hoechst High Intensity Objects (%)” value [11] was 3% and the “Population Membrane Permeable-Phenotype (%)” value [11] was 0%. For the same compound, the “Population Mitochondria Different-Phenotype (%)” value [11] was 82%, the “Population Mitotic Cells (%)” value [11] was 37% and the “Population Normal (%)” value [11] was 96%. For the same compound, the “Population Pyknosed Nuclei (%)” value [11] was 18%, the “Population Tubulin-Different-Phenotype (%)” value [11] was 78% and the “Total Cell Count” value [11] was 387. For the same compound, the “Population Apoptotic (%)” value [12] was 45%, the “Population Healthy Nuclei (%)” value [12] was 79% and the “Population Hoechst High Intensity Objects (%)” value [12] was 4%. The “Population Mitochondria Different-Phenotype (%)” value [12] was 71%, the “Population Mitotic Cells (%)” value [12] was 55% and the “Population Normal (%)” value [12] was 95%. For the same compound, the “Population Pyknosed Nuclei (%)” value [12] was 10%, the “Population Tubulin-Different-Phenotype (%)” value [12] was 63% and the “Total Cell Count” value [12] was 593.
